Active and inactive are the calls of the source. The calls are words filed in the database; no cut-off is given here.
Assays:
A549 [1] = experiment: Cytotoxicity in human A549 cells assessed as reduction in cell viability incubated for 72 hrs by MTT assay; details: A549, 72 h
B16 = experiment: Cytotoxicity in mouse B16 cells assessed as reduction in cell viability incubated for 72 hrs by MTT assay; format: functional, cell-based; details: for IC50: B16, 72 h
Method in brief: (§1)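 Cells pre-incubated 24 h at 37 °C, 5% CO2, then exposed to a range of compound concentrations for 72 h. Viability read as mitochondrial MTT-to-formazan conversion, absorbance at 570 nm.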

MCF7 = experiment: Cytotoxicity in human MCF7 cells assessed as reduction in cell viability incubated for 72 hrs by MTT assay; format: functional, cell-based; details: for IC50: MCF7, 72 h; method in brief: as §1
HepG2 [2] = experiment: Cytotoxicity in human HepG2 cells assessed as reduction in cell viability incubated for 72 hrs by MTT assay; format: functional, cell-based; details: for IC50: HepG2, 72 h; method in brief: as §1
L02 [3] = experiment: Cytotoxicity in human LO2 cells assessed as reduction in cell viability at 30 uM incubated for 48 hrs by MTT assay; format: cell-based; details: l02, 48 h
Method in brief: (§2)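 Normal hepatic L02 cells incubated with compound for 48 h. Cell viability measured across a concentration series.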

[4] = Selectivity index, ratio of IC50 for human LO2 cells to IC50 for human HepG2 cells; format: toxicity; details: LO2 cells versus HepG2 cells, read-out: Ratio IC50
Method in brief: (§3)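 Selectivity ratio is L02 IC50 divided by cancer-cell IC50, each taken from the MTT viability assay.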

HepG2 [5] = experiment: Ratio of cytotoxicity in human HepG2 cells at 1 uM in presence of 5 mM NAC incubated for 48 hrs by MTT assay to cytotoxicity in human HepG2 cells at 1 uM in absence of 5 mM NAC incubated for 48 hrs by MTT assay; format: functional
Method in brief: (§4)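 HepG2 cells incubated 48 h with compound at 1, 5 or 10 µM, with or without 5 mM N-acetylcysteine. Ratio is cell viability with NAC divided by viability with compound alone at the same concentration.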

HepG2 [6] = experiment: Ratio of cytotoxicity in human HepG2 cells at 10 uM in presence of 5 mM NAC incubated for 48 hrs by MTT assay to cytotoxicity in human HepG2 cells at 10 uM in absence of 5 mM NAC incubated for 48 hrs by MTT assay; format: functional; method in brief: as §4
HepG2 [7] = experiment: Induction of ROS generation in human HepG2 cells at 2 to 6 uM incubated for 24 hrs by DCFH-DA staining based flow cytometry; format: functional, cell-based
Method in brief: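 HepG2 seeded at 6×10^4 cells/well and grown 24 h, then treated 24 h with 2, 4 or 6 µM. Washed with PBS and serum-free medium, loaded with serum-free DCFH-DA 30 min at 37 °C, washed twice cold. Fluorescence read by flow cytometry at 488/525 nm. Mean ± SEM, n = 3.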

[8] = Selectivity index, ratio of IC50 for human LO2 cells to IC50 for human LNCAP cells; format: toxicity; details: LO2 cells versus LNCAP cells, read-out: Ratio IC50; method in brief: as §3
A549 [9] = experiment: Cytotoxicity in human A549 cells assessed as reduction in cell viability incubated for 72 hrs by MTT assay
HeLa = experiment: Cytotoxicity in human HeLa cells assessed as reduction in cell viability incubated for 72 hrs by MTT assay; format: functional, cell-based; method in brief: as §1
L02 [10] = experiment: Cytotoxicity in human LO2 cells assessed as reduction in cell viability at 15 uM incubated for 48 hrs by MTT assay; format: cell-based; details: l02, 48 h; method in brief: as §2
HepG2 [11] = experiment: Induction of apoptosis in human HepG2 cells assessed as apoptosis level at 2 to 4 uM incubated for 24 hrs by FITC-labelled Annexin V/PI staining based flow cytometry; format: functional, cell-based
Method in brief: (§5)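 HepG2 treated 24 h with 2, 4 or 6 µM; 0.1% DMSO vehicle control. Stained with FITC-Annexin V/PI and analysed by flow cytometry 10-15 min after staining. Annexin V+/PI- counted as early/median apoptotic, Annexin V+/PI+ as late apoptotic.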

[12] = Selectivity index, ratio of IC50 for human LO2 cells to IC50 for mouse B16 cells; format: toxicity; details: LO2 cells versus B16 cells, read-out: Ratio IC50; method in brief: as §3
HepG2 [13] = experiment: Induction of apoptosis in human HepG2 cells assessed as apoptosis level at 6 uM incubated for 24 hrs by FITC-labelled Annexin V/PI staining based flow cytometry (reference value: 2.6%); format: functional; method in brief: as §5
LNCaP = experiment: Cytotoxicity in human LNCAP cells assessed as reduction in cell viability incubated for 72 hrs by MTT assay; format: functional, cell-based; method in brief: as §1
[14] = Selectivity index, ratio of IC50 for human LO2 cells to IC50 for human MCF7 cells; format: toxicity; details: LO2 cells versus MCF7 cells, read-out: Ratio IC50; method in brief: as §3
[15] = Selectivity index, ratio of IC50 for human LO2 cells to IC50 for human A549 cells; format: toxicity; details: LO2 cells versus A549 cells, read-out: Ratio IC50; method in brief: as §3
[16] = target: Cyclin-dependent kinase 2 (Homo sapiens, UniProt P24941); experiment: Inhibition of CDK2 (unknown origin)
Method in brief: (§6)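 Kinase profiling run as a contract service, with ATP at the Km of each kinase.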

[17] = target: Hepatocyte growth factor receptor (Homo sapiens, UniProt P08581); experiment: Inhibition of c-Met (unknown origin); method in brief: as §6
HepG2 [18] = experiment: Ratio of cytotoxicity in human HepG2 cells at 5 uM in presence of 5 mM NAC incubated for 48 hrs by MTT assay to cytotoxicity in human HepG2 cells at 5 uM in absence of 5 mM NAC incubated for 48 hrs by MTT assay; format: functional; method in brief: as §4
[19] = Selectivity index, ratio of IC50 for human LO2 cells to IC50 for human HeLa cells; format: toxicity; details: LO2 cells versus HeLa cells, read-out: Ratio IC50; method in brief: as §3
[20] = target: Cyclin-dependent kinase 9 (Homo sapiens, UniProt P50750); experiment: Inhibition of CDK9 (unknown origin); method in brief: as §6
HepG2 [21] = experiment: Induction of apoptosis in human HepG2 cells assessed as apoptosis level incubated for 24 hrs by FITC-labelled Annexin V/PI staining based flow cytometry; format: functional, cell-based; method in brief: as §5

Sequence of Cyclin-dependent kinase 9 (P50750 whole entry): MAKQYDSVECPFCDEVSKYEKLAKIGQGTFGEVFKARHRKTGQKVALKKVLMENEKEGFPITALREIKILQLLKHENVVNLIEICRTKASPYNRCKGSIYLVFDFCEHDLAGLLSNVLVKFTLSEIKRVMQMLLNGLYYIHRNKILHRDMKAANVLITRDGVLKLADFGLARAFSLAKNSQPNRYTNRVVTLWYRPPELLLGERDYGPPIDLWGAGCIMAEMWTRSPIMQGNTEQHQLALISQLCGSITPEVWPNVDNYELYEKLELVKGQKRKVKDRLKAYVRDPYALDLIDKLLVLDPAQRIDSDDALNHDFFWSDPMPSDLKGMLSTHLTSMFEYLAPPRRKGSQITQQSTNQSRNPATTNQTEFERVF
Sequence of Hepatocyte growth factor receptor (P08581 whole entry): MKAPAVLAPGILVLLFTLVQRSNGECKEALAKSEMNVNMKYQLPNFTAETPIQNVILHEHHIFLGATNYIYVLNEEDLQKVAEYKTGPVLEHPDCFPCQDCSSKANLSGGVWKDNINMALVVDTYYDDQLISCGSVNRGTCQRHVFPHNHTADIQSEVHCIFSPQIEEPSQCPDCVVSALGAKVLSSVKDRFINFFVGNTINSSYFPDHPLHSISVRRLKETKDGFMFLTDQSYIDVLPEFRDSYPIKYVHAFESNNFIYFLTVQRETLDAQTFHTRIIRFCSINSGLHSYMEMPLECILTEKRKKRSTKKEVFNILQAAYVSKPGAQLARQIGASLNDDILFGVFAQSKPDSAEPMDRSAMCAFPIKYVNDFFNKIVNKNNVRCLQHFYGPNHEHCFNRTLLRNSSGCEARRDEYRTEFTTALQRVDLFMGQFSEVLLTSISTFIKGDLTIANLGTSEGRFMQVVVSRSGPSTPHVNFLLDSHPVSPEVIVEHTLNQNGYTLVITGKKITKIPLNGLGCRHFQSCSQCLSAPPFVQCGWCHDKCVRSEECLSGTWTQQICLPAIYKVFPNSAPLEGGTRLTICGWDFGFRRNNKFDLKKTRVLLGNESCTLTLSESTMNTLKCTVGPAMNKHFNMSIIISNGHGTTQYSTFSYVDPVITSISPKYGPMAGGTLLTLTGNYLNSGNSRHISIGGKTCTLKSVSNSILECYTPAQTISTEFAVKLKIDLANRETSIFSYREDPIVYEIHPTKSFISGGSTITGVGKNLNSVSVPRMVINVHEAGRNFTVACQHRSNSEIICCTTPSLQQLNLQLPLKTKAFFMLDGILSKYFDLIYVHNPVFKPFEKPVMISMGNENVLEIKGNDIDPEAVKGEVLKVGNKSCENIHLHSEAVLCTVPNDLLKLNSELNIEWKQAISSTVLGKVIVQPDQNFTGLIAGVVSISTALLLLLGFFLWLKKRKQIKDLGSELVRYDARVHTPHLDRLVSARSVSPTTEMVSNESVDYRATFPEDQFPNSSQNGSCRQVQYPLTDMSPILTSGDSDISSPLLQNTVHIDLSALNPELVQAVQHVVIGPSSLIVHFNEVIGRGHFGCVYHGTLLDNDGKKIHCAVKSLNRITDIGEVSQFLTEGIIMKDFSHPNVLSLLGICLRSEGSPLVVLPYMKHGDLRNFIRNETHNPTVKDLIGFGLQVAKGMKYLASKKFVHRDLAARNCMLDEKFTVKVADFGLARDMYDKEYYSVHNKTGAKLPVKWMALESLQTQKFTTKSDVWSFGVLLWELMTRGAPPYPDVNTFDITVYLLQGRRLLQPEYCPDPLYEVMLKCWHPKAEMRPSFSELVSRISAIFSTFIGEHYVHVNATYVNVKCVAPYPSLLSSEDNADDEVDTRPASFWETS

COc1c(OCCCCN2CCN(C)CC2)cc(O)c2c(=O)cc(-c3ccc(F)cc3)oc12
IC50 (A549 [1]): 2.22 µM
IC50 (B16): 4.32 µM
IC50 (MCF7): 3.86 µM
IC50 (HepG2 [2]): 2.81 µM

CN1CCN(CCOc2c(OCc3ccccc3)cc(O)c3c(=O)cc(-c4ccccc4)oc23)CC1
IC50 (A549 [1]): 4.41 µM
IC50 (B16): 4.37 µM
IC50 (MCF7): 4.43 µM
IC50 (HepG2 [2]): 2.89 µM

O=c1cc(-c2ccccc2)oc2c(OCCCCN3CCOCC3)c(OCc3ccccc3)cc(O)c12
IC50 (A549 [1]): 6.6 µM
IC50 (B16): 5.41 µM
IC50 (MCF7): 9.9 µM
IC50 (HepG2 [2]): 3.29 µM

Cc1ccc(COc2cc(O)c3c(=O)cc(-c4ccccc4)oc3c2OCCCCN2CCN(C)CC2)cc1
IC50 (A549 [1]): 3.2 µM
IC50 (B16): 3.29 µM
IC50 (MCF7): 2.22 µM
IC50 (HepG2 [2]): 5.09 µM

CN1CCN(CCCCOc2c(OCc3nc4ccccc4o3)cc(O)c3c(=O)cc(-c4ccccc4)oc23)CC1
IC50 (A549 [1]): 3.87 µM
IC50 (B16): 2.08 µM
IC50 (MCF7): 4.98 µM
IC50 (HepG2 [2]): 4.11 µM

COc1c(OCCCCN2CCN(C)CC2)cc(O)c2c(=O)cc(-c3ccc([N+](=O)[O-])cc3)oc12
IC50 (A549 [1]): 3.21 µM
IC50 (B16): 2.89 µM
IC50 (MCF7): 4.09 µM
IC50 (HepG2 [2]): 2.62 µM

COc1c(O)cc(O)c2c(=O)cc(-c3ccccc3)oc12 [WOGONIN]
IC50 (A549 [1]): 20.1 µM
IC50 (B16): 26.4 µM
IC50 (MCF7): 28 µM
IC50 (HepG2 [2]): 19.5 µM

CN(C)CCCOc1c(OCc2ccccc2)cc(O)c2c(=O)cc(-c3ccccc3)oc12
IC50 (A549 [1]): 2.91 µM
IC50 (B16): 5.42 µM
IC50 (MCF7): 3.21 µM
IC50 (HepG2 [2]): 4.95 µM

COc1c(OCCCCN2CCN(C)CC2)cc(O)c2c(=O)cc(-c3ccc(F)cc3Br)oc12
IC50 (A549 [1]): 2.98 µM
IC50 (B16): 3.44 µM
IC50 (MCF7): 3.09 µM
IC50 (HepG2 [2]): 2.13 µM

O=c1[nH]cc(F)c(=O)[nH]1 [FLUOROURACIL]
IC50 (B16): 1.19 µM
IC50 (MCF7): 14.7 µM

CCN(CC)CCCOc1c(OCc2ccccc2)cc(O)c2c(=O)cc(-c3ccccc3)oc12
IC50 (A549 [1]): 3.62 µM
IC50 (B16): 4.9 µM
IC50 (MCF7): 3.21 µM
IC50 (HepG2 [2]): 3.01 µM

COc1c(OCCCCN2CCN(C)CC2)cc(O)c2c(=O)cc(-c3ccc(Cl)cc3)oc12
IC50 (A549 [1]): 1.43 µM
IC50 (B16): 2.09 µM
IC50 (MCF7): 3.21 µM
IC50 (HepG2 [2]): 3.75 µM

COc1ccc(-c2cc(=O)c3c(O)cc(OCCCCN4CCN(C)CC4)c(OC)c3o2)cc1
IC50 (A549 [1]): 2.32 µM
IC50 (B16): 4.1 µM
IC50 (MCF7): 3.98 µM
IC50 (HepG2 [2]): 4.2 µM

COc1c(OCCCCN2CCN(C)CC2)cc(O)c2c(=O)cc(-c3ccc(C)cc3)oc12
IC50 (A549 [1]): 3.81 µM
IC50 (B16): 5.43 µM
IC50 (MCF7): 4.02 µM
IC50 (HepG2 [2]): 1 µM

O=c1cc(-c2ccccc2)oc2c(OCCCCN(CCO)CCO)c(OCc3ccccc3)cc(O)c12
IC50 (A549 [1]): 4.35 µM
IC50 (B16): 3.76 µM
IC50 (MCF7): 1.09 µM
IC50 (HepG2 [2]): 3.14 µM

CN1CCN(CCCCOc2c(OCc3ccc(C#N)cc3)cc(O)c3c(=O)cc(-c4ccccc4)oc23)CC1
IC50 (A549 [1]): 2.14 µM
Activity (L02 [3]): Toxic
selectivity ratio [4]: 27
Ratio (HepG2 [5]): 2.7
Activity (B16): Dose-dependent effect
IC50 (B16): 3.7 µM
Ratio (HepG2 [6]): 7
Activity (HepG2 [7]): Dose-dependent effect
Activity (MCF7): Dose-dependent effect
IC50 (MCF7): 2.42 µM
selectivity ratio [8]: 4.3 to 27
Activity (A549 [9]): Dose-dependent effect
Activity (HeLa): Dose-dependent effect
IC50 (HeLa): 2.65 µM
Activity (L02 [10]): Non-Toxic
Activity (HepG2 [11]): inactive
selectivity ratio [12]: 4.3 to 27
Activity (HepG2 [13]): 30.7%
Activity (LNCaP): Dose-dependent effect
IC50 (LNCaP): 1.72 µM
selectivity ratio [14]: 4.3 to 27
selectivity ratio [15]: 4.3 to 27
IC50 [16]: 6.7 µM
IC50 [17]: 35 µM
Activity (HepG2 [2]): Dose-dependent effect
IC50 (HepG2 [2]): 0.59 µM
Ratio (HepG2 [18]): 5.5
selectivity ratio [19]: 4.3 to 27
IC50 [20]: 0.87 µM
Activity (HepG2 [21]): Dose-dependent effect
